A selection: hits, their analogues and other compounds. The true share with any hit is near 4.1%.
KCNK9 inh – blocks the human KCNK9 two-pore domain potassium channel; HEK293 KCNK9, FluxOR thallium flux fluorescence; active compounds read low; AID 488922; hit rate 1.2% among 310,000; B-score at 10 µM; Q9NPC2;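 active = ratio B-score over 3 SD below the library mean, with starting fluorescence within 5 SD of its mean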;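 also: negative B-score means less thallium flux so channel inhibition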
hERG protect – compounds protecting human hERG from proarrhythmic drug block | Q12809 | CHO-hERG, FluxOR thallium flux, dofetilide IC70 present | activation (rescue from dofetilide block), less the hit threshold, % at 10 µM | hit rate 0.51% among 310,000 | AID 1511;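 active = activation above the mean of controls blocked by dofetilide plus 5 SD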;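 also: thallium influx through hERG after potassium depolarization seen as dye fluorescence rise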
Target sequence (Q12809 whole entry, looked up): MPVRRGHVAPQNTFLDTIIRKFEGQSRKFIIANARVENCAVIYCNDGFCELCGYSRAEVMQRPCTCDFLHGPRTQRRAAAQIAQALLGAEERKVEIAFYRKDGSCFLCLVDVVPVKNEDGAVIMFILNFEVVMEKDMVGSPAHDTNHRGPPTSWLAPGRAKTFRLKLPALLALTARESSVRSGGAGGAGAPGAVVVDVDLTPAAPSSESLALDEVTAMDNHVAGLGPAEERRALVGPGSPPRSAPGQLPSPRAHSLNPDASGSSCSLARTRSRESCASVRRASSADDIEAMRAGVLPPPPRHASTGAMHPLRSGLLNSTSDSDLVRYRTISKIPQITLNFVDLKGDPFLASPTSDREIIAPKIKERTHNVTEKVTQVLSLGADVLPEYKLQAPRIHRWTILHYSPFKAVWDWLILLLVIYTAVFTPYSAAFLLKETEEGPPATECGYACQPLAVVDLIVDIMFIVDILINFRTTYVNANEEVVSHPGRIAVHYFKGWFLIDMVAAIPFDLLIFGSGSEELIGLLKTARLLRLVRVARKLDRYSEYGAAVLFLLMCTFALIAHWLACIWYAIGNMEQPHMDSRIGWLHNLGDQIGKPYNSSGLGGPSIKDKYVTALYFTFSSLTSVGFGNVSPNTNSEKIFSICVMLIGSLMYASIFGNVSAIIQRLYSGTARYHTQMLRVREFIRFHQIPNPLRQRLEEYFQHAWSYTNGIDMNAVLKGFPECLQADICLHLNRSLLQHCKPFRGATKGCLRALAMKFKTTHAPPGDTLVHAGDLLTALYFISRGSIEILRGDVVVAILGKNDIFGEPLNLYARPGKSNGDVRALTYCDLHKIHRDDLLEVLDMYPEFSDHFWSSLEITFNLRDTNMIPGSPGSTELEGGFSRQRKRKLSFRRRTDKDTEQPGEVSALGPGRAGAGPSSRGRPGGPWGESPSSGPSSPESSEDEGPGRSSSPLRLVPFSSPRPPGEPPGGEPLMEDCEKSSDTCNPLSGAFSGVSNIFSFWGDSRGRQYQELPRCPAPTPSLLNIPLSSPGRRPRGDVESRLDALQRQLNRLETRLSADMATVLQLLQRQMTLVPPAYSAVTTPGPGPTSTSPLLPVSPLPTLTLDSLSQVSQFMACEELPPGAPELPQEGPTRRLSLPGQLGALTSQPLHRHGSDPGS
KCNK3 block – human KCNK3 channel inhibition, primary screen | O14649 | CHO-KCNK3 thallium flux, FluxOR fluorescence; active compounds read low | B-score at 10 µM | hit rate 0.84% among 340,000 | AID 602410;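 active = B-score under library mean minus 4 SD, starting fluorescence ratio at most library mean plus 5 SD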;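 also: more negative B-score means stronger inhibition of thallium flux through KCNK3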
KCNQ1 act – human KCNQ1 channel potentiation or activation; P51787; CHO-K1 KCNQ1, thallium flux FluxOR fluorescence; active compounds read high; B-score at 10 µM; hit rate 0.35% among 310,000; AID 2648;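 active = fluorescence ratio B-score, a plate-corrected score, at least three library SD, with initial intensity B-score within 5 SD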
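System: Stable KCNQ1 CHO-K1 line | Incubation: 90 min dye loading and 20 min compound exposure, both at room temperature | Measure: Ratio B score | Medium: Assay buffer for compound exposure, DMSO matched across wells | Compound dosing: Single-concentration screen | Probe or stimulus: K+/Tl+ depolarizing stimulus | Measured by: Kinetic FluxOR fluorescence, 10 s baseline plus 110 s post-stimulus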
KCNQ1 block – blocks the human KCNQ1 potassium channel. CHO-K1 KCNQ1, FluxOR thallium flux fluorescence; active compounds read high. B-score at 10 µM. hit rate 1.3% among 310,000. AID 2642;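 active = compounds whose thallium flux B-score, printed positive for inhibition, exceeds three library SD while starting fluorescence stays within three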;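 also: channel opened by potassium depolarization with thallium stimulus after 20 min compound exposure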
Cl transport mod – modulators of human KCC2 chloride dependent transport | KCC2 cells, thallium flux FluoZin-2 fluorescence | Q9H2X9 | hit rate 2.2% among 190,000 | B-score of Tl+ flux slope (higher = more flux/activation; lower = inhibition) at 10 µM;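 active = thallium flux slope and its plate-corrected score both differing from the plate sample mean at a set confidence after two filtering rounds, in either direction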;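 also: slope of fluorescence scaled to starting intensity during 10 to 20 s after thallium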
KCNK9 inh conf – human KCNK9 inhibitor confirmation. shares compounds with KCNK9 inh. HEK293 KCNK9 cells, FluxOR thallium flux fluorescence. inhibition, % at 10 µM. hit rate 43% among 4,900. AID 492992;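 active = thallium signal inhibited by more than 5 SD of the compound-free buffer control wells, on both duplicate plates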;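 also: 0% = assay buffer control wells without compound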
Kir21 sel – mouse Kir2.1 off-target activity of KCNK9 modulators; shares compounds with KCNK9 inh; Kir2.1 cells, FluxOR thallium flux fluorescence; inhibition, % at 10 µM; hit rate 4% among 4,900;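 active = thallium signal drop more than 5 SD beyond the mean of the no-compound control wells, seen in both duplicate plates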;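 also: signal is fluorescence rise after thallium addition divided by baseline fluorescence; plate controls were assay buffer only for no effect and full block by chlorpromazine control for full effect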
HEK293 Tl ctr – non-induced cell nonspecific activity of KCNK9 modulators. shares compounds with KCNK9 inh. non-induced KCNK9-HEK293, FluxOR thallium flux. inhibition, % at 10 µM. hit rate 40% among 4,900. AID 492997;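 active = thallium signal drop beyond 5 SD of the untreated control mean, on both duplicate plates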;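 also: plate controls were buffer only IC0 wells for no effect and SID17386958 at its maximal inhibitory level for full effect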
Starred values were filed as active, the others as inactive; i = inactive; x = not tested or not shown.

SMILES | KCNK9 inh | hERG protect | KCNK3 block | KCNQ1 act | KCNQ1 block | Cl transport mod | KCNK9 inh conf | Kir21 sel | HEK293 Tl ctr
O=C1NC(=S)NC(=O)C1=Cc1cccc2cc3ccccc3cc12 | x | x | i | x | x | 0.0334 | x | x | x
CCCCn1c(C)c(C(=O)OCC)c2c(CN3CCCC3)c(O)ccc21 | i | -13.7 | i | i | i | x | x | x | x
N#C/C=C/C#N | x | x | i | x | x | x | x | x | x
CCOC(=O)c1ccccc1C(=O)OCC | i | -4.5 | i | i | i | x | x | x | x
Clc1ccc(Cn2ccnc2)cn1 | i | -11.1 | i | i | i | x | x | x | x
O=C(c1ccc2c(c1)N(Cc1ccc(F)cc1)CCS2)N1CCC2(CC1)OCCO2 | i | -9.9 | i | i | i | x | i | i | i
C[C@]12CCC3C(CC[C@H]4C[C@@H](O)CC[C@]34C)C1C/C(=N/O)[C@@H]2O (some centres not stated) | x | x | i | x | x | x | x | x | x
CCCCn1c(=O)c(C=Nc2ccc(Cl)cc2)c(O)n(Cc2ccco2)c1=O | i | -2.2 | i | i | i | -1.11 | i | i | i
CC(C)Oc1cccc(C(=O)C2CCCN(Cc3ccon3)C2)c1 (configuration not stated) | i | -13.9 | i | i | i | x | x | x | x
CCC1CN1P(=O)(N1CCCC1)N1CC1CC (configuration not stated) | x | x | i | x | x | x | x | x | x
CCOc1ccc(-c2c(C)n(-c3ccc(OCC)cc3)c3[n+]2CCCCC3)cc1 | -10.4* | -17.8 | i | i | 9* | 0.598 | 43.5%* | 33.0%* | i
CCOC(=O)c1cccc(NC(=O)c2c(O)[nH]c(=O)[nH]c2=O)c1 | i | -1.1 | i | i | i | x | x | x | x
CCc1ccc2c(CN3CC=C(c4ccccc4)CC3)cc(=O)oc2c1 | i | -10.1 | i | i | i | -1.89 | x | x | x
CCCCN(Cc1ccccc1)C1CCN(CCc2ccccc2)CC1 | i | -8.1 | i | i | i | 0.00186 | i | i | i
COc1ccccc1OCC(=O)N1CCCC(N2CCN(c3ccc(F)cc3)CC2)C1 (configuration not stated) | i | -3.5 | i | i | i | x | i | i | i
Nc1ccc(CCN2CCN(c3cccc(C(F)(F)F)c3)CC2)cc1 | i | -4.5 | i | i | i | x | i | i | i
CCc1ccc(CN2CCN(Cc3ccc(SC)cc3)CC2)cc1 | i | -7.6 | i | i | i | -0.419 | i | 60.0%* | i
FC(F)(F)c1ccc2c(c1)N(CCCN1CCN(CCCl)CC1)c1ccccc1S2 | i | -14.1 | i | i | i | -3.72 | i | i | i
O=C(c1ccc(Cl)cc1)C1CCCN(Cc2ccc3ncccc3c2)C1 (configuration not stated) | i | -27.8 | i | i | i | 0.15 | i | i | i
COC(=O)C1=C(c2ccccc2OCc2ccccc2)C[C@@H]2CC[C@H]1N2C(=O)NCc1cccc(C(F)(F)F)c1 | x | x | i | x | x | x | x | x | x
C[C@]12CCC3C(CC[C@@H]4C[C@@H](O)CC[C@]34C)C1CC[C@@H]2O (some centres not stated) | x | x | i | x | x | x | x | x | x
CCN(CC)C(=O)c1ccc(NC(=O)CCCSc2ccccc2)cc1 | i | -15.1 | i | i | i | -0.00748 | x | x | x
CC(=O)O[C@H]1CCC2C3CC[C@H]4[C@@H](O)[C@H](O)CC[C@]4(C)C3CC[C@@]21C (some centres not stated) | x | x | i | x | x | x | x | x | x
COc1cccc(NP(=O)(Oc2ccccc2Cl)Oc2ccccc2Cl)c1 | -10.1* | -2.5 | i | i | i | 0.764 | 38.5%* | i | 38.0%*
COC(=O)C1=C(c2cc3ccccc3s2)C[C@@H]2CC[C@H]1N2C(=O)N1CCC(C)CC1 | i | -10.9 | i | i | i | x | i | i | i
SMILES | KCNK9 inh | hERG protect | KCNK3 block | KCNQ1 act | KCNQ1 block | Cl transport mod | KCNK9 inh conf | Kir21 sel | HEK293 Tl ctr
Cc1nn(Cc2ccccc2Cl)c(Cl)c1C(=O)OCC(=O)NC(=O)NC1CCCCC1 | i | -7.5 | i | i | i | -0.574 | i | i | i
CC1CN=C(Nc2ccccc2)S1 (configuration not stated) | i | -3.9 | i | i | i | 0.484 | x | x | x
C=CC[C@@H](CC/C=C/C=C/CC/C=C\[C@@H]1CSC([C@@H]2C[C@@H]2C)=N1)OC | x | x | i | x | x | x | x | x | x
Cc1cccc(CN2CCN(Cc3ccc(Cl)cc3)CC2)c1 | i | -11.2 | i | i | i | -0.116 | x | x | x
COc1ccc(OCC(=O)N2CCCC(N3CCN(c4ccccc4C)CC3)C2)cc1 (configuration not stated) | i | -12.8 | i | i | i | x | i | i | i
COC(=O)C1=C(c2cccc(C#N)c2)C[C@@H]2CC[C@H]1N2C(=O)NCc1cccc2ccccc12 | x | x | i | x | x | x | x | x | x
Brc1cc2c(cc1CN1CCN(c3ccccc3)CC1)OCCO2 | i | -3.8 | i | i | i | x | i | i | i
COCc1ccc(CN2CCCC(C(=O)c3sccc3C)C2)o1 (configuration not stated) | i | -6.5 | i | i | i | -0.0559 | i | i | i
O=C(c1ccc2c(c1)OCO2)C1CCCN(Cc2ccc(F)c(F)c2)C1 (configuration not stated) | i | -12.9 | i | i | i | x | x | x | x
O=C(c1ccc(Cl)cc1)C1CCCN(Cc2cccc3cnccc23)C1 (configuration not stated) | i | -25.7 | i | i | i | 0.0479 | i | i | i
O=C(CN1C(=O)CN=C(c2ccccc2Cl)c2cc(Cl)ccc21)NCc1ccco1 | i | -2.2 | i | i | i | x | x | x | x
O=C(c1ccc(Cl)cc1)C1CCCN(Cc2ccc3c(c2)OCCO3)C1 (configuration not stated) | i | -8.2 | i | i | i | 0.788 | i | i | i
O=C1/C(=C/c2ccccc2)C[C@@]2(O)[C@H]3Cc4ccc(O)c5c4[C@@]2(CCN3CC2CC2)C1O5 (some centres not stated) | x | x | i | x | x | x | x | x | x
O=C(O)c1cccc2c1NC(c1cccc([N+](=O)[O-])c1)C1CC(Sc3ccccc3[N+](=O)[O-])C(Cl)C21 (configuration not stated) | i | -3.1 | i | 16* | i | -2.99 | i | i | i

Screens (PubChem)
